In ChEMBL document CHEMBL5058577, “EUbOPEN Chemogenomics Library 2 (Multiplex)” (2022):

Tested on: U2OS
Assay: Multiplex assay against U2OS
Type: toxicity, cell-based
Settings: human
Outline: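 Live cells carried four stains from seeding: Hoechst33342, BioTracker Green Microtubule Cytoskeleton Dye, MitoTracker Red and Annexin V Alexa Fluor 680. They were imaged on a CQ1 microscope at 37°C and 5% CO2 after compound addition. Using CellPathfinder machine-learning gating, cells were split into Hoechst high-intensity objects or normal cells, normal cells into healthy, pyknosed or fragmented nuclei, and pyknosed cells into mitotic or apoptotic; tubulin, mitochondrial-mass and membrane-permeability phenotypes are per cents of healthy-nucleus cells.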

[1] = 12 h, 1 µM, compound concentration 1 uM, replicate 1
[2] = 12 h, 1 µM, compound concentration 1 uM, replicate 2
[3] = 12 h, 10 µM, compound concentration 10 uM, replicate 1
[4] = 12 h, 10 µM, compound concentration 10 uM, replicate 2
[5] = 24 h, 1 µM, compound concentration 1 uM, replicate 1
[6] = 24 h, 1 µM, compound concentration 1 uM, replicate 2
[7] = 24 h, 10 µM, compound concentration 10 uM, replicate 1
[8] = 24 h, 10 µM, compound concentration 10 uM, replicate 2
[9] = 48 h, 1 µM, compound concentration 1 uM, replicate 1
[10] = 48 h, 1 µM, compound concentration 1 uM, replicate 2
[11] = 48 h, 10 µM, compound concentration 10 uM, replicate 1
[12] = 48 h, 10 µM, compound concentration 10 uM, replicate 2

O=C(NCCNCC(O)COc1ccc(O)cc1)N1CCOCC1.O=C(NCCNCC(O)COc1ccc(O)cc1)N1CCOCC1.O=C(O)/C=C/C(=O)O (stereo unspecified) [XAMOTEROL FUMARATE]
Population Apoptotic (%) [1]: 71% | Population Fragmented Nuclei (%) [1]: 27% | Population Healthy Nuclei (%) [1]: 66% | Population Hoechst High Intensity Objects (%) [1]: 2% | Population Membrane Permeable-Phenotype (%) [1]: 6% | Population Mitochondria Different-Phenotype (%) [1]: 1% | Population Mitotic Cells (%) [1]: 28% | Population Normal (%) [1]: 97% | Population Pyknosed Nuclei (%) [1]: 5% | Population Tubulin-Different-Phenotype (%) [1]: 2% | Total Cell Count [1]: 265 | Population Apoptotic (%) [2]: 83% | Population Fragmented Nuclei (%) [2]: 19% | Population Healthy Nuclei (%) [2]: 68% | Population Hoechst High Intensity Objects (%) [2]: 3% | Population Membrane Permeable-Phenotype (%) [2]: 13% | Population Mitotic Cells (%) [2]: 16% | Population Normal (%) [2]: 96% | Population Pyknosed Nuclei (%) [2]: 11% | Population Tubulin-Different-Phenotype (%) [2]: 5% | Total Cell Count [2]: 110 | Population Apoptotic (%) [3]: 92% | Population Fragmented Nuclei (%) [3]: 28% | Population Healthy Nuclei (%) [3]: 60% | Population Hoechst High Intensity Objects (%) [3]: 0% | Population Membrane Permeable-Phenotype (%) [3]: 6% | Population Mitochondria Different-Phenotype (%) [3]: 2% | Population Mitotic Cells (%) [3]: 7% | Population Normal (%) [3]: 99% | Population Pyknosed Nuclei (%) [3]: 11% | Population Tubulin-Different-Phenotype (%) [3]: 4% | Total Cell Count [3]: 239 | Population Apoptotic (%) [4]: 100% | Population Fragmented Nuclei (%) [4]: 15% | Population Healthy Nuclei (%) [4]: 73% | Population Hoechst High Intensity Objects (%) [4]: 4% | Population Membrane Permeable-Phenotype (%) [4]: 4% | Population Mitochondria Different-Phenotype (%) [4]: 3% | Population Mitotic Cells (%) [4]: 0% | Population Normal (%) [4]: 95% | Population Tubulin-Different-Phenotype (%) [4]: 7% | Total Cell Count [4]: 118 | Population Apoptotic (%) [5]: 85% | Population Fragmented Nuclei (%) [5]: 24% | Population Healthy Nuclei (%) [5]: 68% | Population Hoechst High Intensity Objects (%) [5]: 0% | Population Membrane Permeable-Phenotype (%) [5]: 5% | Population Mitochondria Different-Phenotype (%) [5]: 0% | Population Mitotic Cells (%) [5]: 15% | Population Normal (%) [5]: 99% | Population Pyknosed Nuclei (%) [5]: 6% | Population Tubulin-Different-Phenotype (%) [5]: 1% | Total Cell Count [5]: 312 | Population Apoptotic (%) [6]: 80% | Population Fragmented Nuclei (%) [6]: 18% | Population Healthy Nuclei (%) [6]: 69% | Population Hoechst High Intensity Objects (%) [6]: 1% | Population Membrane Permeable-Phenotype (%) [6]: 10% | Population Mitochondria Different-Phenotype (%) [6]: 4% | Population Mitotic Cells (%) [6]: 20% | Population Normal (%) [6]: 98% | Population Pyknosed Nuclei (%) [6]: 11% | Population Tubulin-Different-Phenotype (%) [6]: 5% | Total Cell Count [6]: 129 | Population Apoptotic (%) [7]: 89% | Population Fragmented Nuclei (%) [7]: 22% | Population Healthy Nuclei (%) [7]: 66% | Population Hoechst High Intensity Objects (%) [7]: 1% | Population Membrane Permeable-Phenotype (%) [7]: 6% | Population Mitochondria Different-Phenotype (%) [7]: 2% | Population Mitotic Cells (%) [7]: 10% | Population Normal (%) [7]: 98% | Population Pyknosed Nuclei (%) [7]: 10% | Population Tubulin-Different-Phenotype (%) [7]: 2% | Total Cell Count [7]: 270 | Population Apoptotic (%) [8]: 78% | Population Fragmented Nuclei (%) [8]: 16% | Population Healthy Nuclei (%) [8]: 70% | Population Mitotic Cells (%) [8]: 21% | Population Pyknosed Nuclei (%) [8]: 12% | Population Tubulin-Different-Phenotype (%) [8]: 6% | Total Cell Count [8]: 152 | Population Apoptotic (%) [9]: 90% | Population Fragmented Nuclei (%) [9]: 18% | Population Healthy Nuclei (%) [9]: 75% | Population Hoechst High Intensity Objects (%) [9]: 1% | Population Membrane Permeable-Phenotype (%) [9]: 4% | Population Mitochondria Different-Phenotype (%) [9]: 2% | Population Mitotic Cells (%) [9]: 9% | Population Normal (%) [9]: 98% | Population Pyknosed Nuclei (%) [9]: 6% | Population Tubulin-Different-Phenotype (%) [9]: 2% | Total Cell Count [9]: 472 | Population Apoptotic (%) [10]: 91% | Population Fragmented Nuclei (%) [10]: 23% | Population Healthy Nuclei (%) [10]: 62% | Population Hoechst High Intensity Objects (%) [10]: 2% | Population Membrane Permeable-Phenotype (%) [10]: 6% | Population Mitochondria Different-Phenotype (%) [10]: 3% | Population Mitotic Cells (%) [10]: 8% | Population Normal (%) [10]: 97% | Population Pyknosed Nuclei (%) [10]: 13% | Population Tubulin-Different-Phenotype (%) [10]: 4% | Total Cell Count [10]: 171 | Population Apoptotic (%) [11]: 89% | Population Fragmented Nuclei (%) [11]: 18% | Population Healthy Nuclei (%) [11]: 68% | Population Hoechst High Intensity Objects (%) [11]: 1% | Population Membrane Permeable-Phenotype (%) [11]: 2% | Population Mitochondria Different-Phenotype (%) [11]: 1% | Population Mitotic Cells (%) [11]: 10% | Population Normal (%) [11]: 98% | Population Pyknosed Nuclei (%) [11]: 12% | Population Tubulin-Different-Phenotype (%) [11]: 2% | Total Cell Count [11]: 392 | Population Apoptotic (%) [12]: 94% | Population Fragmented Nuclei (%) [12]: 17% | Population Healthy Nuclei (%) [12]: 73% | Population Hoechst High Intensity Objects (%) [12]: 2% | Population Membrane Permeable-Phenotype (%) [12]: 4% | Population Mitochondria Different-Phenotype (%) [12]: 4% | Population Mitotic Cells (%) [12]: 5% | Population Normal (%) [12]: 97% | Population Pyknosed Nuclei (%) [12]: 9% | Population Tubulin-Different-Phenotype (%) [12]: 6% | Total Cell Count [12]: 206
